{"source": "ChEMBL document CHEMBL3046951", "about": "“Volatile constituents from the leaves of Callicarpa japonica Thunb. and their antibacterial activities” (2004)", "format_in_all_cases": "functional", "key": {"Staphylococcus aureus [1]": {"tested_on": "Staphylococcus aureus", "experiment": "Antimicrobial activity against Staphylococcus aureus ATCC 25923 assessed as growth inhibition rate at 1.2 mg/l after 72 hr by spectrophotometry", "conditions": "ATCC 25923, 72 h, read-out: GI", "outline": "(§1)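 Authentic volatiles (>95% purity; 2,4-heptadienal 90%) tested against 18 h subcultures. Growth media: E. coli O157:H7 and S. aureus in tryptic soy broth at 37 °C; L. monocytogenes in tryptic soy broth at 30 °C; V. parahaemolyticus in tryptic soy broth + 3% NaCl at 37 °C; S. typhimurium in nutrient broth at 30 °C. Bioscreen C OD every 24 h for 72 h versus 10% Tween 80 control.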"}, "Vibrio parahaemolyticus [2]": {"tested_on": "Vibrio parahaemolyticus", "experiment": "Antimicrobial activity against Vibrio parahaemolyticus ATCC 33844 assessed as growth inhibition rate at 1.2 mg/l after 72 hr by spectrophotometry", "conditions": "ATCC 33844, 72 h, read-out: GI", "outline": "as §1"}, "Bacillus cereus [3]": {"tested_on": "Bacillus cereus", "experiment": "Antimicrobial activity against Bacillus cereus ATCC 11778 assessed as growth inhibition rate at 1.2 mg/l after 72 hr by spectrophotometry", "conditions": "ATCC 11778, 72 h, read-out: GI", "outline": "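Pure volatile compounds (>95% purity; 2,4-heptadienal 90%) identified in the leaf extract were tested against B. cereus ATCC 11778 in nutrient broth at 30 °C. The inoculum was grown 24 h, then subcultured (0.1 mL into 9.9 mL) for 18 h. Optical density was read in a Bioscreen C every 24 h for 72 h against a 10% Tween 80 control.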"}, "Listeria monocytogenes [4]": {"tested_on": "Listeria monocytogenes", "experiment": "Antimicrobial activity against Listeria monocytogenes ATCC 19111 assessed as growth inhibition rate at 1.2 mg/l after 72 hr by spectrophotometry", "conditions": "ATCC 19111, 72 h, read-out: GI", "outline": "as §1"}, "Salmonella typhimurium [5]": {"tested_on": "Salmonella typhimurium", "experiment": "Antimicrobial activity against Salmonella enterica subsp. enterica serovar Typhimurium ATCC 14028 assessed as growth inhibition rate at 1.2 mg/l after 72 hr by spectrophotometry", "conditions": "ATCC 14028, 72 h, read-out: GI", "outline": "as §1"}, "Escherichia coli [6]": {"tested_on": "Escherichia coli", "experiment": "Antimicrobial activity against Escherichia coli O157:H7 ATCC 43894 assessed as growth inhibition rate at 1.2 mg/l after 72 hr by spectrophotometry", "conditions": "O157:H7 ATCC 43894, 72 h, read-out: GI"}, "Escherichia coli [7]": {"tested_on": "Escherichia coli", "experiment": "Antimicrobial activity against Escherichia coli O157:H7 ATCC 43894 assessed as growth inhibition rate at 11.64 mg/l after 72 hr by spectrophotometry", "conditions": "O157:H7 ATCC 43894, 72 h, read-out: GI"}, "Bacillus cereus [8]": {"tested_on": "Bacillus cereus", "experiment": "Antimicrobial activity against Bacillus cereus ATCC 11778 assessed as growth inhibition rate at 11.64 mg/l after 72 hr by spectrophotometry", "conditions": "ATCC 11778, 72 h, read-out: GI", "outline": "(§2)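 Pure volatile compounds (purity >95%; one at 90%) were tested against B. cereus ATCC 11778. The strain was grown at 30 °C in nutrient broth for 24 h, then subcultured for 18 h. Optical density was read in a Bioscreen C every 24 h for 72 h, with 10% Tween 80 as the control.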"}, "Staphylococcus aureus [9]": {"tested_on": "Staphylococcus aureus", "experiment": "Antimicrobial activity against Staphylococcus aureus ATCC 25923 assessed as growth inhibition rate at 11.64 mg/l after 72 hr by spectrophotometry", "conditions": "ATCC 25923, 72 h, read-out: GI"}, "Vibrio parahaemolyticus [10]": {"tested_on": "Vibrio parahaemolyticus", "experiment": "Antimicrobial activity against Vibrio parahaemolyticus ATCC 33844 assessed as growth inhibition rate at 11.64 mg/l after 72 hr by spectrophotometry", "conditions": "ATCC 33844, 72 h, read-out: GI"}, "Salmonella typhimurium [11]": {"tested_on": "Salmonella typhimurium", "experiment": "Antimicrobial activity against Salmonella enterica subsp. enterica serovar Typhimurium ATCC 14028 assessed as growth inhibition rate at 11.64 mg/l after 72 hr by spectrophotometry", "conditions": "ATCC 14028, 72 h, read-out: GI", "outline": "(§3)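 Salmonella Typhimurium ATCC 14028 grown in nutrient broth at 30 °C, precultured 24 h, then subcultured 1:100 for 18 h before testing. Single volatile compounds (>95% pure) were added. OD was read every 24 h over 72 h in a Bioscreen C, with 10% Tween 80 as the comparison control.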"}, "Listeria monocytogenes [12]": {"tested_on": "Listeria monocytogenes", "experiment": "Antimicrobial activity against Listeria monocytogenes ATCC 19111 assessed as growth inhibition rate at 11.64 mg/l after 72 hr by spectrophotometry", "conditions": "ATCC 19111, 72 h, read-out: GI", "outline": "(§4)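 L. monocytogenes was grown at 30 °C in tryptic soy broth, subcultured for 18 h, and exposed to pure volatile compounds (>95% purity). Growth was followed by Bioscreen C optical density every 24 h for 72 h against a 10% Tween 80 control.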"}, "Staphylococcus aureus [13]": {"tested_on": "Staphylococcus aureus", "experiment": "Antimicrobial activity against Staphylococcus aureus ATCC 25923 assessed as growth inhibition rate at 143.24 mg/l after 72 hr by spectrophotometry", "conditions": "ATCC 25923, 72 h, read-out: GI"}, "Bacillus cereus [14]": {"tested_on": "Bacillus cereus", "experiment": "Antimicrobial activity against Bacillus cereus ATCC 11778 assessed as growth inhibition rate at 143.24 mg/l after 72 hr by spectrophotometry", "conditions": "ATCC 11778, 72 h, read-out: GI", "outline": "as §2"}, "Escherichia coli [15]": {"tested_on": "Escherichia coli", "experiment": "Antimicrobial activity against Escherichia coli O157:H7 ATCC 43894 assessed as growth inhibition rate at 143.24 mg/l after 72 hr by spectrophotometry", "conditions": "O157:H7 ATCC 43894, 72 h, read-out: GI"}, "Vibrio parahaemolyticus [16]": {"tested_on": "Vibrio parahaemolyticus", "experiment": "Antimicrobial activity against Vibrio parahaemolyticus ATCC 33844 assessed as growth inhibition rate at 143.24 mg/l after 72 hr by spectrophotometry", "conditions": "ATCC 33844, 72 h, read-out: GI"}, "Listeria monocytogenes [17]": {"tested_on": "Listeria monocytogenes", "experiment": "Antimicrobial activity against Listeria monocytogenes ATCC 19111 assessed as growth inhibition rate at 143.24 mg/l after 72 hr by spectrophotometry", "conditions": "ATCC 19111, 72 h, read-out: GI", "outline": "as §4"}, "Salmonella typhimurium [18]": {"tested_on": "Salmonella typhimurium", "experiment": "Antimicrobial activity against Salmonella enterica subsp. enterica serovar Typhimurium ATCC 14028 assessed as growth inhibition rate at 143.24 mg/l after 72 hr by spectrophotometry", "conditions": "ATCC 14028, 72 h, read-out: GI", "outline": "as §3"}}, "data": [{"smiles": "CC=O", "values": [{"measurement": "inhibition of growth at 1.2 µg/mL", "setting": "Staphylococcus aureus [1]", "value": 2.8, "unit": "%"}, {"measurement": "inhibition of growth at 1.2 µg/mL", "setting": "Vibrio parahaemolyticus [2]", "value": 11.1, "unit": "%"}, {"measurement": "inhibition of growth at 1.2 µg/mL", "setting": "Bacillus cereus [3]", "value": 1.2, "unit": "%"}, {"measurement": "inhibition of growth at 1.2 µg/mL", "setting": "Listeria monocytogenes [4]", "value": 10, "unit": "%"}, {"measurement": "inhibition of growth at 1.2 µg/mL", "setting": "Salmonella typhimurium [5]", "value": 15.4, "unit": "%"}, {"measurement": "inhibition of growth at 1.2 µg/mL", "setting": "Escherichia coli [6]", "value": 5.3, "unit": "%"}]}, {"smiles": "CC1=C[C@@H]2C(=C(C)CC[C@H]2C(C)C)CC1", "values": [{"measurement": "inhibition of growth at 11.64 µg/mL", "setting": "Escherichia coli [7]", "value": 9.5, "unit": "%"}, {"measurement": "inhibition of growth at 11.64 µg/mL", "setting": "Bacillus cereus [8]", "value": 20.3, "unit": "%"}, {"measurement": "inhibition of growth at 11.64 µg/mL", "setting": "Staphylococcus aureus [9]", "value": 26.3, "unit": "%"}, {"measurement": "inhibition of growth at 11.64 µg/mL", "setting": "Vibrio parahaemolyticus [10]", "value": 32.5, "unit": "%"}, {"measurement": "inhibition of growth at 11.64 µg/mL", "setting": "Salmonella typhimurium [11]", "value": 4.3, "unit": "%"}, {"measurement": "inhibition of growth at 11.64 µg/mL", "setting": "Listeria monocytogenes [12]", "value": 15.7, "unit": "%"}]}, {"smiles": "C=C1CC[C@@H]2[C@H]([C@@H]3[C@H](C)CC[C@@H]13)C2(C)C", "note": "[(-)-AROMADENDRENE II]", "values": [{"measurement": "inhibition of growth at 143.24 µg/mL", "setting": "Staphylococcus aureus [13]", "value": 61.5, "unit": "%"}, {"measurement": "inhibition of growth at 143.24 µg/mL", "setting": "Bacillus cereus [14]", "value": 72.3, "unit": "%"}, {"measurement": "inhibition of growth at 143.24 µg/mL", "setting": "Escherichia coli [15]", "value": 24.2, "unit": "%"}, {"measurement": "inhibition of growth at 143.24 µg/mL", "setting": "Vibrio parahaemolyticus [16]", "value": 45.6, "unit": "%"}, {"measurement": "inhibition of growth at 143.24 µg/mL", "setting": "Listeria monocytogenes [17]", "value": 28, "unit": "%"}, {"measurement": "inhibition of growth at 143.24 µg/mL", "setting": "Salmonella typhimurium [18]", "value": 36.4, "unit": "%"}]}]}
